# ChEMBL document CHEMBL4359879, “Synthesis and evaluation of 2-carboxy indole derivatives as potent and selective anti-leukemic agents” (Eur J Med Chem, 2019)
# Calls of active or inactive are those of the source. No cut-off for these calls is given here.
# What was measured:
# HL-60 [1] = assay: Effect on human HL60 cells assessed as fold change in LSMEM1 gene expression at 1.085 uM incubated for 6 hrs by microarray-based method; format: functional
# Summary of the method: (§1)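 HL60 cells were treated in triplicate with 1.085 µM or vehicle for 6 h. Total RNA was extracted with on-column DNase treatment and profiled on expression arrays.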
# HL-60 [2] = assay: Effect on human HL60 cells assessed as fold change in ITPR3 gene expression at 1.085 uM incubated for 6 hrs by microarray-based method; format: functional; summary of the method: as §1
# RS4-11 [3] = assay: Induction of DNA damage in human RS4:11 cells assessed as accumulation of cells at G1 phase at 300 nM incubated for 18 hrs in presence of H2AX antibody by immunofluorescent staining based flow cytometric analysis relative to control; format: functional
# Summary of the method: (§2)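 RS4;11 cells treated with 300 nM or DMSO vehicle for 18 h, then pulsed with 10 μM BrdU for 1 h. Harvested cells immunostained for BrdU/PI (cell cycle), γH2AX (DNA damage) and PARP (apoptosis). Multicolor flow cytometry gated G1, sub-G2-like, G2/M and sub-G0/G1 populations.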
# HL-60 [4] = assay: Effect on human HL60 cells assessed as fold change in PNMT gene expression at 1.085 uM incubated for 6 hrs by microarray-based method; format: functional; summary of the method: as §1
# HL-60 [5] = assay: Effect on human HL60 cells assessed as fold change in IPO13 gene expression at 1.085 uM incubated for 6 hrs by microarray-based method; format: functional; summary of the method: as §1
# RS4-11 [6] = assay: Induction of cell cycle arrest in human RS4:11 cells assessed as effect on S phase at 300 nM incubated for 18 hrs by BrdU/propidium iodide staining based flow cytometric analysis; format: functional; summary of the method: as §2
# RS4-11 [7] = assay: Effect on human RS4:11 cells assessed as increase in p53 protein expression at 300 nM incubated for 15 to 360 mins by Western blot analysis; format: functional, cell-based
# Summary of the method: (§3)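 Leukemia cells (RS4;11, CEM, HL60) treated with 300 nM for 0, 15, 30, 60 and 360 min. Western blotting for β-tubulin and p53, with lamin B1 as loading control and chemiluminescent detection.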
# HL-60 [8] = assay: Effect on human HL60 cells assessed as increase in p53 protein expression at 300 nM incubated for 15 to 360 mins by Western blot analysis; format: functional, cell-based; summary of the method: as §3
# HL-60 [9] = assay: Induction of cell cycle arrest in human HL60 cells assessed as accumulation of cells at S phase at EC50 incubated for 12 hrs by PI staining based flow cytometric analysis (reference value: 19.0%); format: functional
# HL-60 [10] = assay: Induction of cell cycle arrest in human HL60 cells assessed as accumulation of cells at G0/G1 phase at EC50 incubated for 12 hrs by PI staining based flow cytometric analysis (reference value: 56.3%); format: functional
# HL-60 [11] = assay: Effect on human HL60 cells assessed as fold change in C14orf180 gene expression at 1.085 uM incubated for 6 hrs by microarray-based method; format: functional; summary of the method: as §1
# HL-60 [12] = assay: Effect on human HL60 cells assessed as fold change in SLC8A2 gene expression at 1.085 uM incubated for 6 hrs by microarray-based method; format: functional; summary of the method: as §1
# HL-60 [13] = assay: Effect on human HL60 cells assessed as fold change in CELF2 gene expression at 1.085 uM incubated for 6 hrs by microarray-based method; format: functional; summary of the method: as §1
# HL-60 [14] = assay: Effect on human HL60 cells assessed as fold change in TAS1R1 gene expression at 1.085 uM incubated for 6 hrs by microarray-based method; format: functional; summary of the method: as §1
# HL-60 [15] = assay: Effect on human HL60 cells assessed as fold change in GBP3 gene expression at 1.085 uM incubated for 6 hrs by microarray-based method; format: functional; summary of the method: as §1
# HL-60 [16] = assay: Effect on human HL60 cells assessed as fold change in RAB39B gene expression at 1.085 uM incubated for 6 hrs by microarray-based method; format: functional; summary of the method: as §1
# HL-60 [17] = assay: Effect on human HL60 cells assessed as fold change in GPSM2 gene expression at 1.085 uM incubated for 6 hrs by microarray-based method; format: functional; summary of the method: as §1
# HL-60 [18] = assay: Effect on human HL60 cells assessed as fold change in ARL17B gene expression at 1.085 uM incubated for 6 hrs by microarray-based method; format: functional; summary of the method: as §1
# HL-60 [19] = assay: Induction of apoptosis in human HL60 cells at 300 nM incubated for 18 hrs by Annexin V-FITC/propidium iodide staining-based flow cytometric analysis; format: functional, cell-based
# Summary of the method: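 CEM, HL60 or RS4;11 cells (5×10^5) treated with 300 nM or vehicle for 18 h. Stained with FITC-Annexin V in binding buffer for 15 min at 37 °C, then PI (5 μg/mL) for 3 min. Analyzed by flow cytometry.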
# Tubulin (Homo sapiens) [20] = molecular target: T1, Tubulin (Homo sapiens) (UniProt P68371+Q9H4B7+P0DPH7+P68366+Q13509+Q71U36+P04350+Q3ZCM7+P07437+P68363+Q9BQE3+Q6PEY2+Q13885+Q9BVA1+Q9BUF5); assay: Inhibition of tubulin polymerization in human HL60 cells at 300 nM by Western blot analysis; format: cell-based; conditions: TDE = time-dependent effect; summary of the method: as §3
# HL-60 [21] = assay: Effect on human HL60 cells assessed as fold change in DSTYK gene expression at 1.085 uM incubated for 6 hrs by microarray-based method; format: functional; summary of the method: as §1
# HL-60 [22] = assay: Effect on human HL60 cells assessed as fold change in TAF15 gene expression at 1.085 uM incubated for 6 hrs by microarray-based method; format: functional; summary of the method: as §1
# HL-60 [23] = assay: Effect on human HL60 cells assessed as fold change in NMNAT1 gene expression at 1.085 uM incubated for 6 hrs by microarray-based method; format: functional; summary of the method: as §1
# HL-60 [24] = assay: Induction of cell cycle arrest in human HL60 cells assessed as accumulation of cells at sub G0/G1 phase at EC50 incubated for 18 hrs by PI staining based flow cytometric analysis (reference value: 1.67%); format: functional
# HL-60 [25] = assay: Effect on human HL60 cells assessed as fold change in MOB2 gene expression at 1.085 uM incubated for 6 hrs by microarray-based method; format: functional; summary of the method: as §1
# Tubulin (Homo sapiens) [26] = molecular target: T1, Tubulin (Homo sapiens); assay: Induction of microtubule network depolymerization in human HeLa cells assessed as fragmented centrosomal material at 500 nM incubated for 18 hrs by DAPI staining based fluorescence microscopic method; format: cell-based
# Summary of the method: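 HeLa cells (100,000/mL) cultured overnight on glass-bottom dishes, then exposed to 500 nM or 1 μM, or DMSO, for 18 h. Permeabilized (0.5% Triton X-100) and fixed (3.7% formaldehyde). Stained overnight at 4 °C with anti-β-tubulin, then Alexa Fluor 647 secondary for 1 h at room temperature, and DAPI 1 μg/mL for 10 min. Examined by fluorescence microscopy.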
# T-cell = assay: Cytotoxicity against phytohemagglutinin and interleukin-2-stimulated T-lymphocytes (unknown origin) up to 100 uM after 48 hrs by MTT assay; format: cell-based
# Summary of the method: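 Post-ficoll lymphocytes from healthy donors were grown in RPMI-1640 with 10% FBS and stimulated overnight with phytohemagglutinin (25 µL/mL) plus IL-2 (50 U/mL). They were then exposed to decreasing concentrations for 48 h. Viability was measured by MTT (0.5 mg/ml final, 4 h), with SDS/HCl solubilization and absorbance at 570/620 nm, as survival relative to controls.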
smiles,measurement,setting,value
COC(=O)c1[nH]c2cc(OC)ccc2c1-c1ccc(C(F)(F)F)cc1,fold change (FC),HL-60 [1],-1.69
same,fold change (FC),HL-60 [2],1.57
same,Activity,RS4-11 [3],6.9%
same,fold change (FC),HL-60 [4],-1.53
same,fold change (FC),HL-60 [5],1.8
same,Activity,RS4-11 [6],inactive
same,Activity,RS4-11 [7],Active
same,Activity,HL-60 [8],Active
same,Activity,HL-60 [9],19.1%
same,Activity,HL-60 [10],20.8%
same,fold change (FC),HL-60 [11],1.56
same,fold change (FC),HL-60 [12],-1.53
same,fold change (FC),HL-60 [13],1.56
same,fold change (FC),HL-60 [14],-1.51
same,fold change (FC),HL-60 [15],-1.62
same,fold change (FC),HL-60 [16],-1.53
same,fold change (FC),HL-60 [17],1.62
same,fold change (FC),HL-60 [18],-1.5
same,Activity,HL-60 [19],Active
same,inhibition,Tubulin (Homo sapiens) [20],Tde
same,fold change (FC),HL-60 [21],1.61
same,fold change (FC),HL-60 [22],1.75
same,fold change (FC),HL-60 [23],1.5
same,Activity,HL-60 [24],24.1%
same,fold change (FC),HL-60 [25],-1.79
same,Activity,Tubulin (Homo sapiens) [26],Active
same,Activity,T-cell,Non-Toxic
